Experimental data: ChEMBL document CHEMBL1157864, “Synthesis of some novel 2-substituted-5-[isopropylthiazole] clubbed 1,2,4-triazole and 1,3,4-oxadiazoles as potential antimicrobial and antitubercular agents” (Eur J Med Chem, 2010)
≈ marks a conversion by molar mass, not a printed value.

Assays:
[1] = test system: Bacillus subtilis; experiment: Antimicrobial activity against Bacillus subtilis ATCC 60511 after 24 hrs by broth microdilution assay; format: functional; settings: ATCC 60511, 24 h
How it was run: (§1)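 Broth dilution MIC. Stock is 10 mg compound in 1 mL DMSO, serially diluted in Mueller–Hinton broth for bacteria or Sabouraud liquid medium for yeasts and mould. Tubes are inoculated at 10⁵ cfu/mL and incubated at 37 °C for 24 h. Controls are medium alone and medium with DMSO at matching dilutions. MIC is the lowest concentration giving complete growth inhibition.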

[2] = test system: A549; experiment: Cytotoxicity against human A549 cells at 250 uM; format: cell-based; settings: a549, 250 µM
How it was run: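 A549 lung adenocarcinoma cells are grown with fetal bovine serum. Compounds are taken from 10 mM DMSO stocks stored at −20 °C and diluted in culture medium, with treatments at 50–250 µM. Viability is read by MTT assay against untreated cells and a DMSO vehicle control.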

[3] = test system: Mycobacterium tuberculosis; experiment: Antimycobacterial activity against Mycobacterium tuberculosis H37Rv after 21 days by broth dilution assay; format: functional; settings: 504 h
How it was run: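 Middlebrook 7H9 broth with 10% albumin-dextrose-catalase and 0.2% glycerol; frozen culture thawed, diluted to 10⁵ cfu/mL and used as inoculum. Compounds taken up in DMSO and diluted twice in broth, 1.3% DMSO final. Incubated at 37 °C. Growth judged by eye against drug-free and inoculum-free controls and isoniazid. MIC is the lowest concentration inhibiting ≥99% of the starting population.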

[4] = test system: Candida tropicalis; experiment: Antimicrobial activity against Candida tropicalis ATCC 1369 after 24 hrs by broth microdilution assay; format: functional; settings: ATCC 1369, 24 h; how it was run: as §1
[5] = test system: Staphylococcus aureus; experiment: Antimicrobial activity against Staphylococcus aureus ATCC 11632 after 24 hrs by broth microdilution assay; format: functional; settings: ATCC 11632, 24 h; how it was run: as §1
[6] = test system: Escherichia coli; experiment: Antimicrobial activity against Escherichia coli ATCC 10536 after 24 hrs by broth microdilution assay; format: functional; settings: ATCC 10536, 24 h; how it was run: as §1
[7] = test system: Saccharomyces cerevisiae; experiment: Antimicrobial activity against Saccharomyces cerevisiae ATCC 9763 after 24 hrs by broth microdilution assay; format: functional; settings: ATCC 9763, 24 h; how it was run: as §1
[8] = test system: Enterococcus faecalis; experiment: Antimicrobial activity against Streptococcus faecalis ATCC 14506 after 24 hrs by broth microdilution assay; format: functional; settings: ATCC 14506, 24 h; how it was run: as §1
[9] = test system: Pseudomonas aeruginosa; experiment: Antimicrobial activity against Pseudomonas aeruginosa ATCC 10145 after 24 hrs by broth microdilution assay; format: functional; settings: ATCC 10145, 24 h; how it was run: as §1
[10] = test system: Klebsiella pneumoniae; experiment: Antimicrobial activity against Klebsiella pneumoniae ATCC 10031 after 24 hrs by broth microdilution assay; format: functional; settings: ATCC 10031, 24 h; how it was run: as §1
[11] = test system: Aspergillus niger; experiment: Antimicrobial activity against Aspergillus niger ATCC 6275 after 24 hrs by broth microdilution assay; format: functional; settings: ATCC 6275, 24 h; how it was run: as §1

Row | SMILES | MIC [1] [µg/mL] | Activity [2] | MIC [3] [µg/mL] | MIC [4] [µg/mL] | MIC [5] [µg/mL] | MIC [6] [µg/mL] | MIC [7] [µg/mL] | MIC [8] [µg/mL] | MIC [9] [µg/mL] | MIC [10] [µg/mL] | MIC [11] [µg/mL]
1 | CC(C)c1csc(-c2nnc(-c3ccc([N+](=O)[O-])cc3)o2)n1 | 31.2 (≈ 98.8 µM) | 50% | 62.5 (≈ 198 µM) | 16 (≈ 50.6 µM) | 16 (≈ 50.6 µM) | 125 (≈ 395 µM) | 16 (≈ 50.6 µM) | 31.2 (≈ 98.8 µM) | 31.2 (≈ 98.8 µM) | 62.5 (≈ 198 µM) | 31.2 (≈ 98.8 µM)
2 | Cc1ccc(/C=N/n2c(S)nnc2-c2nc(C(C)C)cs2)cc1 | 31.2 (≈ 91 µM) | 50% | 32.5 (≈ 94.6 µM) | 31.2 (≈ 91 µM) | 31.2 (≈ 91 µM) | 125 (≈ 364 µM) | 31.2 (≈ 91 µM) | 125 (≈ 364 µM) | 31.2 (≈ 91 µM) | 125 (≈ 364 µM) | 16 (≈ 46.6 µM)
3 | CC(C)c1csc(-c2nnc(S)n2/N=C/c2ccccc2Cl)n1 | 4 (≈ 11 µM) | 50% | 4 (≈ 11 µM) | 31.2 (≈ 85.9 µM) | 31.2 (≈ 85.9 µM) | 62.5 (≈ 172 µM) | 31.2 (≈ 85.9 µM) | 8 (≈ 22 µM) | 16 (≈ 44 µM) | 8 (≈ 22 µM) | 16 (≈ 44 µM)
4 | CC(=O)N1N=C(c2nc(C(C)C)cs2)OC1(C)c1ccc(Cl)cc1 (centres undefined) | 31.2 (≈ 85.9 µM) | Toxic | 16 (≈ 44 µM) | 31.2 (≈ 85.9 µM) | 16 (≈ 44 µM) | 8 (≈ 22 µM) | 62.5 (≈ 172 µM) | 62.5 (≈ 172 µM) | 8 (≈ 22 µM) | 8 (≈ 22 µM) | 62.5 (≈ 172 µM)
5 | COc1cc(/C=N/n2c(S)nnc2-c2nc(C(C)C)cs2)cc(OC)c1OC | 125 (≈ 298 µM) | – | 125 (≈ 298 µM) | 125 (≈ 298 µM) | 125 (≈ 298 µM) | 62.5 (≈ 149 µM) | 62.5 (≈ 149 µM) | 62.5 (≈ 149 µM) | 125 (≈ 298 µM) | 62.5 (≈ 149 µM) | 62.5 (≈ 149 µM)
6 | CC(C)c1csc(-c2nnc(S)n2/N=C/C=C/c2ccccc2)n1 | 8 (≈ 22.5 µM) | – | 4 (≈ 11.3 µM) | 31.2 (≈ 87.9 µM) | 8 (≈ 22.5 µM) | 4 (≈ 11.3 µM) | 31.2 (≈ 87.9 µM) | 31.2 (≈ 87.9 µM) | 16 (≈ 45 µM) | 4 (≈ 11.3 µM) | 125 (≈ 352 µM)
